The source made the active and inactive calls. The rule behind the calls is not given here.
Legend:
Mus musculus [1] = test: Teratogenic effect in SWV mouse assessed as resorptions at 310 mg/kg, ip administered on morning of day 8 of gestation; format: toxicity, organism-based; design: dose 310 mg/kg, route intraperitoneal; settings: in vivo
In short: (§1)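 SWV inbred mice: two-month-old nulligravid females mated overnight with males and checked for vaginal plugs next morning; gestation onset taken as 10 p.m. the previous night. On gestation day 8.5 each dam got one ip injection, 0.55–2.7 mmol/kg, in 25% aqueous Cremophor EL (vehicle controls dosed alike), 10 μL/g body weight. Litters and implants tallied; resorptions and live fetuses reported as counts with percentages.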

Mus musculus [2] = test: Anticonvulsant activity in CF1 albino mouse assessed as inhibition of subcutaneous pentylenetetrazole-induced seizures at 30 mg/kg, ip after 4 hrs; format: functional, organism-based; design: dose 30 mg/kg
In short: (§2)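 Adult male CF no. 1 albino mice (18-25 g) dosed ip with compound suspended in 0.5% methylcellulose (0.01 mL/g). Convulsant: pentylenetetrazol dissolved in 0.9% saline as a 0.85% solution for mice, given subcutaneously.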

Mus musculus [3] = test: Teratogenic effect in SWV mouse assessed as fetuses with neural tube deffects at 511 mg/kg, ip administered on morning of day 8 of gestation; format: toxicity, organism-based; design: dose 511 mg/kg, route intraperitoneal; settings: in vivo
In short: (§3)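 Two-month-old nulligravid SWV females were mated overnight and checked for vaginal plugs the next morning; gestation onset was set at 10 p.m. the previous night. On gestation day 8.5, each dam received a single ip injection (0.55-2.7 mmol/kg range) or vehicle (25% aqueous Cremophor EL) at 10 μL/g body weight. Litters were scored for implants, resorptions, live and dead fetuses, and fetuses with neural tube defects.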

Mus musculus [4] = test: Anticonvulsant activity in CF1 albino mouse assessed as inhibition of subcutaneous pentylenetetrazole-induced seizures at 300 mg/kg, ip after 0.5 hrs; format: functional, organism-based; design: dose 300 mg/kg; in short: as §2
Mus musculus [5] = test: Teratogenic effect in SWV mouse assessed as live fetuses at 310 mg/kg, ip administered on morning of day 8 of gestation; format: toxicity, organism-based; design: dose 310 mg/kg, route intraperitoneal; settings: in vivo; in short: as §3
Mus musculus [6] = test: Neurotoxicity in CF1 albino mouse assessed as motor impairment at 100 mg/kg, ip after 4 hrs; format: toxicity, organism-based; design: dose 100 mg/kg, route intraperitoneal; settings: in vivo
Mus musculus [7] = test: Anticonvulsant activity in CF1 albino mouse assessed as inhibition of subcutaneous pentylenetetrazole-induced seizures at 100 mg/kg, ip after 0.5 hrs; format: functional, organism-based; design: dose 100 mg/kg; in short: as §2
Mus musculus [8] = test: Anticonvulsant activity in CF1 albino mouse assessed as inhibition of maximal electroshock-induced seizures at 30 mg/kg, ip after 0.5 hrs; format: functional, organism-based; design: dose 30 mg/kg
In short: (§4)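 Test compounds suspended in 0.5% methylcellulose and given ip to adult male CF no. 1 albino mice (18-25 g) at 0.01 mL/g body weight before maximal electroshock challenge.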

Rattus norvegicus [9] = test: Anticonvulsant activity in Sprague-Dawley rat assessed as inhibition of maximal electroshock-induced seizures at 30 mg/kg, po after 2 hrs
Mus musculus [10] = test: Teratogenic effect in SWV mouse assessed as resorptions at 511 mg/kg, ip administered on morning of day 8 of gestation; format: toxicity, organism-based; design: dose 511 mg/kg, route intraperitoneal; settings: in vivo; in short: as §1
Mus musculus [11] = test: Teratogenic effect in SWV mouse assessed as resorptions at 156 mg/kg, ip administered on morning of day 8 of gestation; format: toxicity, organism-based; design: dose 156 mg/kg, route intraperitoneal; settings: in vivo; in short: as §1
Mus musculus [12] = test: Anticonvulsant activity in CF1 albino mouse assessed as inhibition of subcutaneous pentylenetetrazole-induced seizures at 100 mg/kg, ip after 4 hrs; format: functional, organism-based; design: dose 100 mg/kg; in short: as §2
Rattus norvegicus [13] = test: Neurotoxicity in Sprague-Dawley rat assessed as motor impairment at 30 mg/kg, po after 0.25 to 4 hrs; settings: in vivo
Mus musculus [14] = test: Teratogenic effect in SWV mouse assessed as live fetuses at 156 mg/kg, ip administered on morning of day 8 of gestation; format: toxicity, organism-based; design: dose 156 mg/kg, route intraperitoneal; settings: in vivo; in short: as §3
Mus musculus [15] = test: Neurotoxicity in CF1 albino mouse assessed as motor impairment at 30 mg/kg, ip after 0.5 hrs; format: toxicity, organism-based; design: dose 30 mg/kg, route intraperitoneal; settings: in vivo
Rattus norvegicus [16] = organism: Rattus norvegicus; test: Protective index, ratio of TD50 for rat to ED50 for maximal electroshock-induced rat seizure model
Mus musculus [17] = test: Anticonvulsant activity in CF1 albino mouse assessed as inhibition of maximal electroshock-induced seizures at 300 mg/kg, ip after 4 hrs; format: functional, organism-based; design: dose 300 mg/kg; in short: as §4
Rattus norvegicus [18] = test: Anticonvulsant activity in po dosed rat assessed as inhibition of maximal electroshock-induced seizures
Mus musculus [19] = test: Anticonvulsant activity in CF1 albino mouse assessed as inhibition of subcutaneous pentylenetetrazole-induced seizures at 30 mg/kg, ip after 0.5 hrs; format: functional, organism-based; design: dose 30 mg/kg; in short: as §2
Mus musculus [20] = test: Teratogenic effect in SWV mouse assessed as live fetuses at 511 mg/kg, ip administered on morning of day 8 of gestation; format: toxicity, organism-based; design: dose 511 mg/kg, route intraperitoneal; settings: in vivo; in short: as §1
Mus musculus [21] = test: Teratogenic effect in SWV mouse assessed as fetuses with neural tube deffects at 310 mg/kg, ip administered on morning of day 8 of gestation; format: toxicity, organism-based; design: dose 310 mg/kg, route intraperitoneal; settings: in vivo; in short: as §3
Mus musculus [22] = test: Anticonvulsant activity in CF1 albino mouse assessed as inhibition of maximal electroshock-induced seizures at 100 mg/kg, ip after 0.5 hrs; format: functional, organism-based; design: dose 100 mg/kg; in short: as §4
Mus musculus [23] = test: Anticonvulsant activity in CF1 albino mouse assessed as inhibition of maximal electroshock-induced seizures at 30 mg/kg, ip after 4 hrs; format: functional, organism-based; design: dose 30 mg/kg; in short: as §4
Mus musculus [24] = test: Neurotoxicity in CF1 albino mouse assessed as motor impairment at 30 mg/kg, ip after 4 hrs; format: toxicity, organism-based; design: dose 30 mg/kg, route intraperitoneal; settings: in vivo
Mus musculus [25] = test: Neurotoxicity in CF1 albino mouse assessed as motor impairment at 100 mg/kg, ip after 0.5 hrs; format: toxicity, organism-based; design: dose 100 mg/kg, route intraperitoneal; settings: in vivo
Rattus norvegicus [26] = test: Anticonvulsant activity in Sprague-Dawley rat assessed as inhibition of maximal electroshock-induced seizures at 30 mg/kg, po after 4 hrs
Mus musculus [27] = test: Anticonvulsant activity in CF1 albino mouse assessed as inhibition of maximal electroshock-induced seizures at 300 mg/kg, ip after 0.5 hrs; format: functional, organism-based; design: dose 300 mg/kg; in short: as §4
Mus musculus [28] = test: Neurotoxicity in CF1 albino mouse assessed as motor impairment at 300 mg/kg, ip after 4 hrs; format: toxicity, organism-based; design: dose 300 mg/kg, route intraperitoneal; settings: in vivo
Mus musculus [29] = test: Neurotoxicity in CF1 albino mouse assessed as motor impairment at 300 mg/kg, ip after 0.5 hrs; format: toxicity, organism-based; design: dose 300 mg/kg, route intraperitoneal; settings: in vivo
Mus musculus [30] = test: Anticonvulsant activity in CF1 albino mouse assessed as inhibition of subcutaneous pentylenetetrazole-induced seizures at 300 mg/kg, ip after 4 hrs; format: functional, organism-based; design: dose 300 mg/kg; in short: as §2

SMILES: CCC(CC)C(=O)NCc1ccc(S(N)(=O)=O)cc1
- Activity (Mus musculus [1]): 6.5%
- Activity (Mus musculus [2]): inactive
- Activity (Mus musculus [3]): 3.1%
- Activity (Mus musculus [4]): inactive
- Activity (Mus musculus [5]): 93.5%
- Activity (Mus musculus [6]): Non-toxic
- Activity (Mus musculus [7]): inactive
- Activity (Mus musculus [8]): inactive
- Activity (Rattus norvegicus [9]): inactive
- Activity (Mus musculus [10]): 6.4%
- Activity (Mus musculus [11]): 5.6%
- Activity (Mus musculus [12]): inactive
- Activity (Rattus norvegicus [13]): Non-toxic
- Activity (Mus musculus [14]): 94.4%
- Activity (Mus musculus [15]): Non-toxic
- Ratio TD50/ED50 (Rattus norvegicus [16]): >20.2
- Activity (Mus musculus [17]): Active
- ED50 (Rattus norvegicus [18]): 24.7 mg/kg
- Activity (Mus musculus [19]): inactive
- Activity (Mus musculus [20]): 93.6%
- Activity (Mus musculus [21]): 3.4%
- Activity (Mus musculus [22]): Active
- Activity (Mus musculus [23]): inactive
- Activity (Mus musculus [24]): Non-toxic
- Activity (Mus musculus [25]): Non-toxic
- Activity (Rattus norvegicus [26]): inactive
- Activity (Mus musculus [27]): Active
- Activity (Mus musculus [28]): Non-toxic
- Activity (Mus musculus [29]): Non-toxic
- Activity (Mus musculus [30]): inactive

Reference: ChEMBL document CHEMBL1155468, “Syntheses and evaluation of anticonvulsant profile and teratogenicity of novel amide derivatives of branched aliphatic carboxylic acids with 4-aminobenzensulfonamide” (J Med Chem, 2010)
